Reference: ChEMBL document CHEMBL3102739, “Synthesis and antiproliferative activity of conformationally restricted 1,2,3-triazole analogues of combretastatins in the sea urchin embryo model and against human cancer cell lines” (Bioorg Med Chem, 2014)

Columns and labels:
Paracentrotus lividus [1] = test: Antimitotic activity against sea urchin embryo model assessed as cleavage arrest of fertilized egg compound treated at 8 to 20 mins post-fertilization and 45 to 55 mins prior to first mitotic cycle completion measured 2.5 to 5.5 hrs post-fertilization; format: functional
Procedure, shortened: (§1)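 Fertilized eggs are exposed 8–20 min after fertilization to 2-fold decreasing concentrations. Stocks are 10 mM in DMSO, then diluted 10-fold in 95% EtOH; final DMSO is at most 0.05% and EtOH at most 1%. Embryos are kept as a monolayer, up to 2000 embryos/mL, in filtered seawater at room temperature. The value is the threshold concentration giving cleavage alteration, embryo death before hatching or full mitotic arrest. Duplicates were run.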

Paracentrotus lividus [2] = test: Antimitotic activity against sea urchin embryo free-swimming blastula model assessed as embryo spinning compound treated at 8 to 10 hrs post-fertilization measured after 0.25 to 20 hrs; format: functional, Blastula stage
Paracentrotus lividus [3] = test: Antimitotic activity against sea urchin embryo model assessed as cleavage alteration of fertilized egg compound treated at 8 to 20 mins post-fertilization and 45 to 55 mins prior to first mitotic cycle completion measured 2.5 to 5.5 hrs post-fertilization; format: functional; procedure, shortened: as §1
[4] = Growth inhibition of human NCI60 cells at 10 uM after 48 hrs by SRB assay; format: functional; details: NCI60, 48 h, values are per cent of control

Structure (SMILES) | EC (Paracentrotus lividus [1]) [µM] | EC (Paracentrotus lividus [2]) [µM] | EC (Paracentrotus lividus [3]) [µM] | growth, % of control at 10 µM [4] [%]
COc1ccc(-n2nnc(C#N)c2-c2cccc(OC)c2)cc1 | 1 | 5 | 0.2 | 
O=C(O)c1nnn(-c2cccc(Cl)c2)c1-c1ccccc1 | >4 | >4 | >4 | 
COc1cc(-c2c(C#N)nnn2-c2cccc(Cl)c2)cc(OC)c1OC | 2 | >5 | 0.5 | 92.6
COc1ccc(-c2cnnn2-c2cc(OC)c3c(c2OC)OCO3)cc1 | >4 | >4 | 1 | 
COC(=O)c1nnn(-c2cc(OC)c(OC)c(OC)c2)c1-c1ccc(OC)cc1 | >4 | >4 | >4 | 
Clc1cccc(-n2nncc2-c2ccccc2)c1 | >4 | >4 | >4 | 
COc1ccc(/C=C\c2cc(OC)c3c(c2)OCO3)cc1O [Combretastatin A-2] | 0.01 | 0.05 | 0.002 | 
CCOC(=O)c1nnn(-c2cccc(Cl)c2)c1-c1ccccc1 | >4 | >4 | >4 | 
COc1cc(-c2c(C#N)nnn2-c2cc(OC)c(OC)c(OC)c2)cc(OC)c1OC | >4 | >4 | >4 | 98.8
COc1ccc(-c2c(N)nnn2-c2cc(OC)c(OC)c(OC)c2)cc1 | >4 | >5 | 0.1 | 
COc1ccc(-c2c(C(=O)O)nnn2-c2cc(OC)c(OC)c(OC)c2)cc1 | >4 | >4 | >4 | 99.4
COc1ccc(-c2c(C(N)=O)nnn2-c2cc(OC)c(OC)c(OC)c2)cc1 | >4 | >4 | >4 | 101
COc1ccc(-c2c(C#N)nnn2-c2ccc(OC)cc2)cc1 | >4 | >4 | 4 | 96.7
COc1cccc(-c2c(C#N)nnn2-c2cccc(Cl)c2)c1 | >4 | >4 | >4 | 92
COc1ccc(-n2nnc(C#N)c2-c2cc(OC)c(OC)c(OC)c2)cc1 | >4 | >4 | 1 | 
COc1ccc(-c2c(C#N)nnn2-c2cc(OC)c(OC)c(OC)c2)cc1 | >4 | >4 | >4 | 
COc1ccc(-n2nnc(C(=O)O)c2-c2cc(OC)c(OC)c(OC)c2)cc1 | >4 | >4 | >4 | 104
COc1cc(-c2c(C(N)=O)nnn2-c2cc(OC)c(OC)c(OC)c2)cc(OC)c1OC | >4 | >4 | >4 | 102
COc1ccc(-n2nnc(N)c2-c2cc(OC)c(OC)c(OC)c2)cc1 | >4 | >4 | 4 | 90.1
Nc1nnn(-c2cccc(Cl)c2)c1-c1ccccc1 | >4 | >4 | >4 | 
